Screening data: PubChem BioAssay, The Scripps Research Institute Molecular Screening Center
Compounds with a hit are over-represented: about 0.58% of the library has one in this group of screens.
TRPML3 agonist: human mucolipin-3 channel agonism; activation, % at 3 µM; HEK293 TRPML3-YFP, Fluo-8 calcium fluorescence; 100% = the carbachol control signal; AID 1448; actives 0.29% (n = 220,000); Q8TDD5;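 active means activation above its plate's cutoff, the mean activation of the plate's test wells plus 3 SD, cut at about 12% in these data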;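 further: 0% = DMSO only wells and 100% = carbachol wells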
Target sequence (Q8TDD5 whole entry, looked up): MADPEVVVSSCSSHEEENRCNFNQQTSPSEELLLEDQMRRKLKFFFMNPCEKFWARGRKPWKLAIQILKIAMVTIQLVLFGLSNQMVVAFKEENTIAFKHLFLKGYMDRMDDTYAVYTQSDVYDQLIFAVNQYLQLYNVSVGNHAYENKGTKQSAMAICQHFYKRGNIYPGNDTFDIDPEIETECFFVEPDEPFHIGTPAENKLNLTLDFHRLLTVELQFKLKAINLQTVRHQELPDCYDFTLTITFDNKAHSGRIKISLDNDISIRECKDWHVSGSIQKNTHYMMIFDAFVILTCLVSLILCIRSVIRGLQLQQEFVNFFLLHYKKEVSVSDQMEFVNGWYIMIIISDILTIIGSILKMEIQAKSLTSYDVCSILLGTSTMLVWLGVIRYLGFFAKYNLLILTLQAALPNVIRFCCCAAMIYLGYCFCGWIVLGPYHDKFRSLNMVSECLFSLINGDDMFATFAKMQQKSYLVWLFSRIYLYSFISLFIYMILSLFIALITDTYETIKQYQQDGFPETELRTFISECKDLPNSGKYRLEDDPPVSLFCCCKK
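Material: TRPML3-YFP stable HEK293 cells | Dosing: One concentration, 3 µM nominal, 0.3% DMSO | Timing: 125 s total fluorescence read per well | Technique: Fluo-8 calcium dye fluorescence, ex 470-495, em 515-575 nm | Measure: Percent activation from peak-to-basal fluorescence ratio, scaled between DMSO and carbachol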
TRPN1 ag: zebrafish TRPN1 (NompC) channel agonism; HEK293 zebrafish TRPN1-YFP, Fluo-8 calcium fluorescence; 100% = response to 87 µM carbachol; activation, % at 3 µM; actives 0.18% (n = 220,000);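 active means activation above its plate's cutoff, the mean activation of test wells on that plate plus 3 SD, cut at about 19% in these data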;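 further: 0% = DMSO alone and 100% = 87 µM carbachol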
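Material – zebrafish TRPN1-YFP in HEK293 cells · Doses – 3 µM single point · Schedule – dye 1 h 37 °C plus 30 min RT · Signal – Fluo-8 calcium fluorescence, excitation 470-495 nm, emission 515-575 nm · Read-out – % activation versus carbachol response · Control set – carbachol high, DMSO low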
OXTR potentiator: potentiators of human oxytocin receptor; CHO-OTR cells, Fluo-8 calcium fluorescence, potentiator mode; 0% = oxytocin EC15, 100% = EC100; activation, % at 3 µM; actives 0.061% (n = 320,000); AID 2445;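 active means activation above that plate's cutoff, the mean activation of tested compounds plus 3 SD, cut at about 6.6% in these data, passing the limit was not always enough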;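 further: 100% uses oxytocin at 75 nM as the full agonist control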
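System: human OTR in CHO cells / Also added: sub-maximal oxytocin, roughly EC15 / Control set: EC15 oxytocin low, 75 nM oxytocin high / Schedule: 6 min compound pre-incubation at room temperature, 100 s kinetic read / Compound: single-point 3.0 µM / Replication: singlicate / Technique: Fluo-8 calcium dye fluorescence / Read-out basis: % activation of max/min ratio relative to oxytocin controls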
OXTR agonist: activates the human oxytocin receptor; activation, % at 3 µM; actives 0.32% (n = 320,000); P30559; AID 2435; CHO-OTR cells, Fluo-8 calcium fluorescence; normalized: DMSO 0%, oxytocin 100%;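 active means activation above the mean of all tested compounds plus 3 SD, cutoff set per screening run, cut at about 20% in these data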;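 further: peak over basal fluorescence ratio from a 100 s FLIPR kinetic read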
V1aR counter: activates human V1a receptor in oxytocin agonist counter-screen; actives 0.25% (n = 320,000); CHO-V1R cells, Fluo-8 calcium fluorescence, agonist mode; 0% DMSO, 100% 3 nM vasopressin; P37288; activation, % at 3 µM;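 active means activation above the mean activation of all tested compounds plus 3 SD, per screening run, cut at about 20% in these data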;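 further: signal is peak over basal fluorescence ratio across a 100 second FLIPR read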
OXTR pot confirm: human OXTR potentiation, confirmation; shares compounds with OXTR potentiator; CHO-OTR cells, Fluo-8 calcium fluorescence; scaled from low-dose to maximal oxytocin; activation, % at 3 µM; 180 tested, under 10 active;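 active means mean percent activation over triplicates above a cutoff set from solvent-only control plates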;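 further: compounds tested in the presence of an EC15 dose of oxytocin; 0% = EC15 oxytocin with DMSO and 100% = EC100 oxytocin with DMSO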
* marks the source's active call; other numbers are inactive results; nt = not tested or not shown.

SMILES	TRPML3 agonist	TRPN1 ag	OXTR potentiator	OXTR agonist	V1aR counter	OXTR pot confirm
O=C(N/N=C/c1sc(=O)[nH]c1-[n+]1ccccc1)c1ccccc1[O-]	-1	-1	1	1	1	nt
Cc1c(NC(=O)C(C)c2ccc(CC(C)C)cc2)c(=O)n(-c2ccccc2)n1C (stereo not drawn)	0	0	-19	-2	0	nt
COC1CCCCC1Nc1cccc(SC)c1 (stereo not drawn)	0	-1	12*	-1	-1	-3
CCN(CC)c1ccc(/C=C/c2nc3ccccc3s2)cc1	3	4	-12	7	6	nt
Cc1ccc(NCc2ccc(C)s2)cc1	nt	nt	-12	-3	-1	nt
CSc1ccc(N2C(=O)NC3(CCCCC3)C2=O)cc1	0	1	-1	-1	0	nt
O=C(O)c1ccccc1NC(=O)C1CCCO1 (stereo not drawn)	0	0	12*	1	0	1
COc1ccc(Nc2nnc(-c3ccc(C)cc3)c3ccccc23)cc1C(=O)N1CCCCC1	0	-2	17*	-3	8	5
CC(C)CNC(=O)CC(=O)N/N=C/c1ccc(F)cc1	1	0	12*	2	0	-3
CCOC(=O)C(=Nc1ccc(Cl)cc1)NO	0	2	-3	0	0	nt
CN(C)S(=O)(=O)N1CCN(c2ccccc2Cl)CC1	3	1	-8	0	0	nt
CCCOc1ccc(-c2c(C(=O)N/N=C/c3ccc(OC)cc3)nnn2-c2nonc2N)cc1	1	1	5	1	3	nt
COc1ccc(C(=O)NC(=S)NNC(=O)c2ccccc2O)cc1	nt	nt	-16	8	5	nt
COc1ccc(NS(=O)(=O)c2cccc(C(=O)N/N=C/c3cn(-c4ccccc4)nc3-c3ccc(OC)cc3)c2)cc1	1	2	8.9*	1	1	-3
O=S(=O)(c1cccc(F)c1)N1CCN(Cc2cc3c(cc2Br)OCCO3)CC1	nt	nt	-6	-1	1	nt
CC(=O)c1sc(NC(=O)C=C(C)C)nc1C	0	1	9.1*	0	0	-9
CSCCC(NC(=O)c1ccccc1)C(=O)OCC(=O)NCc1ccco1 (stereo not drawn)	nt	nt	1	-1	0	nt
Cc1cc(=O)oc2c3c(cc(OCC(=O)NCC(=O)N[C@H](C(=O)O)C(C)C)c12)OC(C)(C)CC3	nt	nt	12*	0	-1	-5
CCCCn1c(N)c(N(CC)C(=O)c2ccc(-c3ccc(Cl)cc3)o2)c(=O)[nH]c1=O	nt	nt	12*	0	0	-11
Cc1ccc(NC(=O)CN(C)C(=O)/C=C/c2ccc3c(c2)OCO3)cc1	nt	nt	-2	-2	0	nt
CCOC(=O)c1c(CSC(=N)N)n(C)c2cc(Br)c(OC(C)=O)cc12	1	1	-9	-1	0	nt
Nc1c(Cl)ncnc1N/N=C/c1ccncc1	1	0	-1	1	1	nt
Cc1ccc(CNC(=O)C2CCC(=O)N2C2CCCCC2)cc1 (stereo not drawn)	0	0	10*	1	0	-5
CCn1c(SCC(=O)Nc2nc(C)cs2)nnc1-c1cccnc1	1	0	11*	0	0	-3
O=C(O)c1cc(N/N=C/C=C/c2ccccc2[N+](=O)[O-])ccc1Cl	0	-2	0	-1	0	nt
SMILES	TRPML3 agonist	TRPN1 ag	OXTR potentiator	OXTR agonist	V1aR counter	OXTR pot confirm
CC(C)(C)NC(=O)c1nn(Cc2ccccc2)c(=O)c2ccccc12	0	-2	15*	-1	-1	-7
CN(Cc1nc(Cc2ccccc2F)no1)Cc1cccc2ncccc12	5	6	-11	4	7	nt
CC(=O)Nc1ccc(S(=O)(=O)N(C)CC(=O)N/N=C/c2cccs2)cc1	nt	nt	-8	0	0	nt
Cc1onc(-c2ccccc2)c1C(=O)NNC(=O)c1ccccc1	nt	nt	-1	-1	0	nt
CC(NC(=O)/C(C#N)=C/c1ccc(C(=O)O)cc1)c1ccccc1 (stereo not drawn)	nt	nt	13*	1	0	3
CC[C@@]1(O)C(=O)OCc2c1cc1n(c2=O)Cc2cc3c(N)cccc3nc2-1	nt	nt	15*	0	0	-3
Cc1ccc2c(c1)-n1c(nc3cc(Cl)ccc3c1=O)C(CC(C)C)NC2=O (stereo not drawn)	nt	nt	13*	-1	1	0
CCN(C[C@H]1N[C@@](Cc2ccccc2)(C(=O)OC)[C@H]2C(=O)N(C)C(=O)[C@@H]12)C(=O)NC(C)C	nt	nt	-3	0	1	nt
Cc1cc(C)nc(-n2nc(C)c(Sc3ccc(F)cc3)c2N)n1	0	-2	11*	-2	-1	-7
O=C(CCN1C(=O)/C(=C/c2ccccc2F)SC1=S)NCCCn1ccnc1	nt	nt	-10	2	3	nt
CC(=O)Nc1ccc(S(=O)(=O)N(C)CC(=O)N/N=C/c2cccc(O)c2)cc1	1	3	15*	1	-1	-3
CC(=O)N1CCN(C(=O)C(Cc2c[nH]c3ccccc23)NC(=O)c2ccccc2Cl)CC1 (stereo not drawn)	nt	nt	15*	2	0	-6
O=C(CCc1ccccc1)N1CCN(S(=O)(=O)c2cccs2)CC1	nt	nt	13*	3	1	-4
Cc1cc([N+](=O)[O-])cnc1N1CCOCC1	0	1	-1	0	0	nt
c1cc(Nc2ncnc3sccc23)cc(-c2nnc3n2CCCCC3)c1	0	0	-11	-1	0	nt
O=C1c2ccccc2NC(c2cccc(O)c2)N1Cc1ccco1 (stereo not drawn)	0	1	-2	1	1	nt
COc1ccc(N(C(=O)c2ccco2)C(C(=O)NC2CCCC2)c2cc(OC)c(OC)c(OC)c2)cc1 (stereo not drawn)	nt	nt	-9	-1	-1	nt
CCc1ccc(N2CC(C(=O)Nc3nc4ccc(S(C)(=O)=O)cc4s3)CC2=O)cc1 (stereo not drawn)	nt	nt	-1	0	1	nt
CCOc1cc(/C=N/NC(=O)C(=O)NC2CC2)cc(Br)c1O	1	1	16*	-1	0	-6
O=C(Nc1ncc(S(=O)(=O)c2ccc([N+](=O)[O-])cc2)s1)c1ccc2ccccc2c1	1	0	-13	1	1	nt
Cc1cc(C)n(C(=O)C(C(=O)c2ccccc2)C(C)C)n1 (stereo not drawn)	0	-2	11*	-3	0	1
